In brackets after ≈: the same amount, converted by molar mass.
How the values were obtained:
[1] = test system: HT-29; assay: Cytotoxicity against human HT-29 cells assessed as reduction of cell density incubated for 4 hrs in hypoxic (anoxic) condition measured 5 days post dose by SRB assay; assay type: functional, cell-based
Summary of the method: (§1)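 Log-phase monolayers given a 4 h drug exposure under aerobic (20% O₂) or anoxic (<20 ppm O₂) conditions. Cells were then stained with sulforhodamine B 5 days later. IC50 was interpolated as the concentration that cut cell density to 50% of same-plate controls. Values are means of two to seven experiments.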

[2] = test system: HT-29; assay: Cytotoxicity against human HT-29 cells assessed as reduction of cell density incubated for 4 hrs in oxic (aerobic) condition measured 5 days post dose by SRB assay; assay type: functional, cell-based; summary of the method: as §1
[3] = test system: SK-OV-3; assay: Cytotoxicity against human SKOV3 cells assessed as reduction of cell density incubated for 4 hrs in oxic (aerobic) condition measured 5 days post dose by SRB assay; assay type: functional, cell-based; summary of the method: as §1
[4] = test system: SK-OV-3; assay: Hypoxic cytotoxicity ratio, ratio of IC50 for human SKOV3 cells in oxic (aerobic) condition to IC50 for human SKOV3 cells in hypoxic (anoxic) conditions; assay type: functional
Summary of the method: (§2)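 HCR was calculated as IC50(oxic)/IC50(hypoxic) after 4 h drug exposure at 20% O₂ or <20 ppm O₂, with SRB read-out 5 days later.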

[5] = test system: HT-29; assay: Hypoxic cytotoxicity ratio, ratio of IC50 for human HT-29 cells in oxic (aerobic) condition to IC50 for human HT-29 cells in hypoxic (anoxic) conditions; assay type: functional; summary of the method: as §2
[6] = test system: SK-OV-3; assay: Cytotoxicity against human SKOV3 cells assessed as reduction of cell density incubated for 4 hrs in hypoxic (anoxic) condition measured 5 days post dose by SRB assay; assay type: functional, cell-based; summary of the method: as §1
[7] = Solubility in alphaMEM culture medium containing 5% FCS at 22 degC; assay type: physicochemical
Summary of the method: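 Solubility was measured in αMEM with 5% FCS, equilibrated with 5% CO₂/air, at 22 °C.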

SMILES	IC50 [1] [µM]	IC50 [2] [µM]	IC50 [3] [µM]	Ratio IC50 [4]	Ratio IC50 [5]	IC50 [6] [µM]	solubility [7] [µM]
COc1ccc2[nH]c(C(=O)N3CC(COS(=O)(=O)c4ccc(C)cc4)c4c3cc([N+](=O)[O-])c3ccccc43)cc2c1 (stereo unspecified)	0.7	6.5	11	34	7.9	0.38	12 (≈ 6.86 µg/mL)
COc1cc2cc(C(=O)N3CC(COS(=O)(=O)C4CCCCC4)c4c3cc(N)c3ccccc43)[nH]c2c(OC)c1OC (stereo unspecified)			0.0049	1		0.0065	37 (≈ 22 µg/mL)
Cc1ccc(S(=O)(=O)OCC2CN(C(=O)c3cc4cc(OCCO)ccc4[nH]3)c3cc([N+](=O)[O-])c4ccccc4c32)cc1 (stereo unspecified)	2.7	3.3	3	2.8	0.81	0.77	29 (≈ 17.4 µg/mL)
O=C(c1cc2cc(OCCO)ccc2[nH]1)N1CC(CCl)c2c1cc([N+](=O)[O-])c1ccccc21 (stereo unspecified)	5.7	6.6	9.3	3.8	1.1	3.3	13 (≈ 6.06 µg/mL)
COc1ccc2[nH]c(C(=O)N3CC(CCl)c4c3cc([N+](=O)[O-])c3ccccc43)cc2c1 (stereo unspecified)	1.3	9.7	4.8	3.1	7.4	1.54	38 (≈ 16.6 µg/mL)
COc1cc2cc(C(=O)N3CC(COS(C)(=O)=O)c4c3cc(N)c3ccccc43)[nH]c2c(OC)c1OC (stereo unspecified)							15 (≈ 7.88 µg/mL)
COc1cc2cc(C(=O)N3CC(COS(C)(=O)=O)c4c3cc([N+](=O)[O-])c3ccccc43)[nH]c2c(OC)c1OC (stereo unspecified)	0.31	1.5	2.2	39	4.6	0.14	69 (≈ 38.3 µg/mL)
CN(C)CCOc1ccc2[nH]c(C(=O)N3CC(COS(=O)(=O)Cc4ccccc4)c4c3cc([N+](=O)[O-])c3ccccc43)cc2c1 (stereo unspecified)	0.08	0.24	0.27	1.8	4	0.15	91 (≈ 57.2 µg/mL)
CN(C)CCOc1ccc2[nH]c(C(=O)N3CC(COS(=O)(=O)C4CCCCC4)c4c3cc([N+](=O)[O-])c3ccccc43)cc2c1 (stereo unspecified)	0.2	0.41	0.47	1.5	2.3	0.3	22 (≈ 13.7 µg/mL)
COc1cc2cc(C(=O)N3CC(COS(=O)(=O)c4ccc(C)cc4)c4c3cc([N+](=O)[O-])c3ccccc43)[nH]c2c(OC)c1OC (stereo unspecified)	0.47	12	8.8	72	28	0.22	89 (≈ 56.2 µg/mL)

Source: ChEMBL document CHEMBL1811874, “The effect of sulfonate leaving groups on the hypoxia-selective toxicity of nitro analogs of the duocarmycins” (Bioorg Med Chem, 2011)
